Screening data (PubChem)
Shown are actives, neighbours in structure and some others; about 1.5% of the full set was active somewhere.
CCR6 antagonist – blocks CCL20-driven beta-arrestin recruitment at human CCR6. P51684. CHO-K1 CCR6 PathHunter beta-arrestin, luminescence, CCL20-stimulated. inhibition, % at 20 µM. 340,000 compounds, 0.49% hits;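 active = compounds whose inhibition of the agonist-driven luminescence signal at 20 µM reaches about 50%, limit read from the data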;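 also: cells stimulated with CCL20 at 14 nM final; plate controls were DMSO with CCL20 for no effect and DMSO without agonist for full effect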
APJ agonist – activates the human apelin receptor APJ | P35414 | CHO-K1 APJ PathHunter beta-arrestin, luminescence; 0% DMSO wells, 100% apelin | activation, % at 20 µM | 330,000 compounds, 0.11% hits;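 active = activation more than six SD over the plate average, tested at 20 µM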;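 also: 0% = DMSO alone and 100% = apelin-13 at 10 nM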
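Incubation: overnight seeding, 90 min compound at 25 °C, 1 h detection; test system: PathHunter CHO-K1 APJ (AGTRL-1) beta-arrestin reporter cells; amount: 1000 cells/well; doses: one dose, 20 µM compound, 1% DMSO; measured by: beta-gal luminescence; measure: agonist-driven arrestin binding to APJ; benchmarks: negative DMSO alone, positive Apelin-13 at 10 nM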
CXCR6 block – inhibitors of human CXCR6 receptor | CHO-K1 PathHunter CXCR6 beta-arrestin, luminescence | inhibition, % at 20 µM | 360,000 compounds, 0.36% hits | AID 602244; in the data active = inhibition above about 34%, passing the limit was not always enough;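 also: antagonist mode with CXCL16 agonist at 10 nM final; 0% = 10 nM CXCL16 with DMSO and 100% = unstimulated wells without agonist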
Target sequence (O00574 whole entry, looked up): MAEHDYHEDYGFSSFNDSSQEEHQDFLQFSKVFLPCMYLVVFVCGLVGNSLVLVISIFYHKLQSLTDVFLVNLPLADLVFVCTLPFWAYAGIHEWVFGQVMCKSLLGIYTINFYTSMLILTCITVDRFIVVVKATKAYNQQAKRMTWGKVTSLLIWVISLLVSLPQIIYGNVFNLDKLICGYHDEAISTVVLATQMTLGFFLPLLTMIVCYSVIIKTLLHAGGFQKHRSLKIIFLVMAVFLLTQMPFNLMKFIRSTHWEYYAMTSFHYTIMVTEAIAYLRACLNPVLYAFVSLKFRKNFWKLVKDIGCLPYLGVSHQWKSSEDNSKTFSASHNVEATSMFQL
EBI2 antag – blocks human EBI2 receptor beta-arrestin signaling. P32249. EBI2 beta-arrestin recruitment, luminescence, 7a,25-OHC stimulated. inhibition, % at 5 µM. 360,000 compounds, 0.81% hits. AID 651636; in the data active = inhibition above about 38%;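 also: enzyme fragment complementation signal reports receptor beta-arrestin coupling in cells; 0% = agonist plus DMSO wells and 100% = wells without agonist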
Target sequence (P32249 whole entry, looked up, the tested form may be a part): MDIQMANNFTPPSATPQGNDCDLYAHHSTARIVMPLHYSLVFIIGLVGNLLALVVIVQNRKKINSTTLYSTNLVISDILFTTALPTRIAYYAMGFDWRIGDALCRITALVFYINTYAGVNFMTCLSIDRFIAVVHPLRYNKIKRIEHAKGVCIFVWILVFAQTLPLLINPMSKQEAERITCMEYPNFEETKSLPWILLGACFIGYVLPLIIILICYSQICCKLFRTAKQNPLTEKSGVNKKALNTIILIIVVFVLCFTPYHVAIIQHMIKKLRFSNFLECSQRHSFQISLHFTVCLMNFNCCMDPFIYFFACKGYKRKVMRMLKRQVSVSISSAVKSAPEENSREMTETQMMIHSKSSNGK
APJ antag – antagonists of human APJ apelin receptor | P35414 | CHO-K1 APJ beta-arrestin complementation, luminescence | inhibition, % at 20 µM | 330,000 compounds, 0.32% hits;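 active = inhibition above about 40% at 20 µM, limit read from the data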;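 also: cells challenged with 10 nM apelin-13 agonist together with compound; plate controls were apelin-13 plus DMSO wells for no effect and DMSO wells lacking apelin-13 for full effect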
EBI2 conf – EBI2 (human) antagonism, single concentration confirmation; shares compounds with EBI2 antag; EBI2 beta-arrestin luminescence, 7a,25-OHC antagonism; inhibition, % at 5 µM; 2,400 compounds, 29% hits;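 active = inhibition of at least 50%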
EBI2 agonist – activates EBI2, counter-screen for EBI2 antagonists; shares compounds with EBI2 antag; EBI2-expressing cells, agonist mode, luminescence, 60 min; 0% vehicle, 100% 7α,25-dihydroxycholesterol control; activation, % at 5 µM; 2,400 tested, under 10 active;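 active = activation of at least 50%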
bGal counter – inhibits E. coli beta-galactosidase, counter-screen for EBI2 antagonists. shares compounds with EBI2 antag. AID 652176. 2,400 compounds, 1% hits. inhibition, % at 5 µM. purified beta-galactosidase, luminescent Galacton Star, 15 min;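 active = replicate-average signal at least 3 plate SD below neutral wells, shown as high inhibition, flagging enzyme-inhibiting false positives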;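 also: 0% = DMSO wells with enzyme and 100% = wells lacking enzyme; higher means stronger loss of beta-gal luminescence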
The depositor's hits bear a star; x = not tested or not shown.

SMILES | CCR6 antagonist | APJ agonist | CXCR6 block | EBI2 antag | APJ antag | EBI2 conf | EBI2 agonist | bGal counter
O=C(N/N=C/c1ccc(O)c([N+](=O)[O-])c1)C(O)(c1ccccc1)c1ccccc1 | 17 | -6 | 14 | 3 | 28 | x | x | x
Nc1ccn(CC(=O)NCc2ccc3[nH]ccc3c2)c(=O)n1 | 5 | -2 | -4 | -13 | 3 | x | x | x
Nc1sc(-c2ccccc2)cc1C(=O)N1CCNCC1 | x | x | x | 46* | x | 33 | 0 | 10
COc1ccc(C(c2nnnn2Cc2ccccc2)N2CCN(C/C=C/c3ccccc3)CC2)cc1 (stereo unspecified) | x | x | 16 | 50* | x | 20 | 1 | -14
O=C(c1cc2cc(Cl)ccc2[nH]1)N1CCCCC1 | 13 | -2 | -5 | 27 | 17 | x | x | x
N#Cc1cc(-c2ccccc2)nnc1Oc1ccccc1 | -1 | 1 | -1 | -5 | 11 | x | x | x
O=C(NCc1ccc(Cl)cc1)C1CCN(S(=O)(=O)c2ccccc2)CC1 | -3 | -1 | -1 | 65* | -14 | 37 | 0 | 5
CCOc1ccc2nc(COC(=O)c3ccco3)c(C(C)=O)[n+]([O-])c2c1 | -8 | 0 | -14 | 1 | 7 | x | x | x
CCOC(=O)C(=O)N(C)c1c(CC)nc2c(OCc3ccc(OC(F)F)cc3)cccn12 | x | x | -4 | 7 | x | x | x | x
Cc1cccc(-c2nnc(C(C)Nc3cccc(C(=O)NC4CC4)c3)o2)c1 (stereo unspecified) | x | x | 4 | -10 | x | x | x | x
CCCOc1ccc(C(=O)N/N=C/c2c[nH]c3ccc(Br)cc23)cc1 | -18 | -4 | -10 | 1 | -11 | x | x | x
O=C(c1cc(-c2ccc(Cl)cc2)n[nH]1)N1CCN(C(=O)c2ccco2)CC1 | -5 | -3 | -7 | 42* | -6 | 29 | 2 | 9
CCOC(=O)N1CCN(C(=O)CNC2CCCCCCC2)CC1 | 13 | -5 | 3 | 45* | 9 | 11 | 0 | 4
COc1ccc(-c2nc3cc(C)c(Br)c(C)n3c2Cc2ccccc2C(F)(F)F)cc1OC | x | x | 1 | 41* | x | 39 | 0 | -15
CCN(CC(=O)Nc1c(F)cccc1F)C(=O)CCCSc1nc2ccccc2[nH]1 | x | x | -4 | -1 | x | x | x | x
COc1ccc(/C=C/C(=O)c2ccc3c4c(cccc24)CC3)cc1 | 2 | 0 | 3 | 56* | -6 | 36 | 2 | 4
C=CCC(C(=O)OC)(C(=O)OC)c1ccc(C(F)(F)F)cc1[N+](=O)[O-] | 3 | -5 | 4 | -2 | -14 | x | x | x
O=C(O)c1cccc(NC(=O)c2ccc3c(c2)C(=O)N(CC2CCCO2)C3=O)c1 (stereo unspecified) | 3 | -6 | 0 | -3 | -11 | x | x | x
COc1cc(C#Cc2c(-c3cncn3C)n(C)c3ccc(-c4cc(OC)c(OC)c(OC)c4)cc23)cc(OC)c1 | -5 | -2 | 5 | 50* | 9 | 9 | 1 | 5
CCOC(=O)C1CCCN(C(=O)/C=C/c2ccc(Cl)cc2)C1 (stereo unspecified) | 19 | -1 | -6 | 46* | -2 | 22 | 0 | -7
COc1ccc2nc(C)cc(SCC(=O)N/N=C/c3cccc4ccccc34)c2c1 | 10 | -3 | -9 | 46* | 15 | 22 | 1 | 7
COc1cc(Cn2c3ccc(NC(=O)CCc4ccc(O)cc4)cc3c(=O)n2C)ccc1F | x | x | -4 | -12 | x | x | x | x
COc1cccc(OCCNc2cc(N3CCCCC3)ccc2[N+](=O)[O-])c1 | 24 | -6 | 28 | 61* | 24 | 46 | 0 | 6
CCCN(CCC)C(C)C(=O)NCC1(c2ccccc2)CCCC1 (stereo unspecified) | 9 | 0 | 9 | 10 | -11 | x | x | x
CCOP(=O)(OCC)/C(C#N)=C/c1ccc([N+](=O)[O-])cc1 | -22 | 4 | -12 | -11 | -44 | x | x | x
SMILES | CCR6 antagonist | APJ agonist | CXCR6 block | EBI2 antag | APJ antag | EBI2 conf | EBI2 agonist | bGal counter
CCC(=O)N1Cc2cc(C(=O)Nc3nccs3)nc(-c3cccc(-c4ccccc4OC)c3)c2[C@@H]1CCO | x | x | -16 | -15 | x | x | x | x
Cc1cc(NC(=O)c2ccc3c(c2)C(=O)N(Cc2ccccc2)C3=O)no1 | 3 | -1 | -3 | 47* | 4 | 20 | 0 | 5
Nc1nc(CSc2ccc(Cl)cc2)nc(N2CCCCC2)n1 | 0 | -7 | -7 | 44* | -31 | 6 | 2 | 3
N#Cc1cccc(NC(=O)c2cc(C3CCCCN3C(=O)c3ccc4c(c3)CCO4)on2)c1 (stereo unspecified) | x | x | -2 | -9 | x | x | x | x
Cc1ccc(C(=O)COC(=O)c2ccc3c(c2)C(=O)N(c2cccc4ncccc24)C3=O)cc1C | 11 | 2 | 4 | 48* | 0 | 1 | -2 | -9
C=Cc1ccc(C2=CC(=O)C[C@H](c3ccc(OC)cc3)C2)cc1 | 14 | -3 | -5 | 77* | -26 | 54* | 0 | 12
CCCc1nc(SCC(=O)NNC(=O)c2ccc(OC)cc2)c2ccccc2n1 | 8 | 0 | -2 | 77* | -5 | 45 | 0 | -14
O=C(Nc1ccccc1C(=O)NC1CC1)c1ccc([N+](=O)[O-])o1 | -5 | 23 | -26 | -11 | -95 | x | x | x
CSc1ncnc2c1ncn2CCCNc1ccc(C)c(C)c1 | x | x | -3 | -8 | x | x | x | x
COc1nc(=O)n(C2C=CC(=O)O2)cc1F (stereo unspecified) | x | x | 0 | 12 | x | x | x | x
Cc1cc(-c2c(C(=O)N3CCOCC3)c(C)nn2-c2ccccc2)no1 | 2 | -5 | -16 | -11 | -16 | x | x | x
Cc1ccc2nc(-c3ccncc3)cc(C(=O)Nc3ccc(F)cc3C)c2c1 | -7 | 1 | -1 | 51* | 10 | 64* | 1 | 8
CC(CCc1ccccc1)NCc1ccc(Cl)cc1Cl (stereo unspecified) | 10 | -1 | -4 | 62* | 7 | 32 | 1 | 2
Nc1c(C(=O)c2ccccc2)sc(Nc2ccccc2)c1S(=O)(=O)c1ccccc1 | 32 | -3 | 20 | 46* | -12 | 50* | 4 | 3
COc1ccc(/C(N)=N/OC(=O)c2cccc([N+](=O)[O-])c2)cc1OC | -3 | 20 | -8 | 5 | -38 | x | x | x
COc1ccc(OCCN2CCC(C(=O)NC(c3ccc(F)cc3)c3ncccc3C)CC2)cc1 (stereo unspecified) | x | x | -3 | 46* | x | 12 | -1 | -4
